These results are taken from ChEMBL document CHEMBL1687757, “Many chromosomal genes modulate MarA-mediated multidrug resistance in Escherichia coli” (2010).

Each structure is given as a SMILES string. Converted amounts (≈) assume the structure as drawn.

For one assay, the system named is Escherichia coli. Nature of the assay: Antibacterial activity against marA-overproducing Escherichia coli CR1000 harboring inactivated metV gene assessed as MarA-mediated multidrug resistance level by measuring fold change in MIC relative to MarA-deficient Escherichia coli CR2000. The class given is functional.
Conditions: not given
In a few lines: (§1)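 Each inactivated gene was transferred into both the ΔmarR (CR1000) and the ΔmarRA (CR2000) BW25113 backgrounds. Each derivative was grown overnight in LB and tested by Etest on Mueller-Hinton plates, read after 20 h at 37°C, against cefoxitin, norfloxacin, chloramphenicol and minocycline. The MarA-mediated level compares the MIC in the ΔmarR derivative with the MIC in the matching ΔmarRA derivative.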
As to `CN(C)c1ccc(O)c2c1C[C@H]1C[C@H]3[C@H](N(C)C)C(O)=C(C(N)=O)C(=O)[C@@]3(O)C(O)=C1C2=O` [MINOCYCLINE], the Activity was found to be 65%.

Another assay has as its system Escherichia coli. Description: Antibacterial activity against marA-overproducing Escherichia coli CR1000 harboring inactivated appA gene assessed as MarA-mediated multidrug resistance level by measuring fold change in MIC relative to MarA-deficient Escherichia coli CR2000. The class given is functional.
Conditions: not given
In a few lines:
as §1
For `CN(C)c1ccc(O)c2c1C[C@H]1C[C@H]3[C@H](N(C)C)C(O)=C(C(N)=O)C(=O)[C@@]3(O)C(O)=C1C2=O` [MINOCYCLINE], the Activity is given as 100%.

Another assay deals with Escherichia coli. Description: Antibacterial activity against MarA-overexpressing Escherichia coli CR1000 after 20 hrs by Etest method. Type of assay: functional. The conditions noted are these: CR1000, 20 h. In a few lines:
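MICs by Etest strips on Mueller-Hinton plates, following the manufacturer's specifications. Cells came from overnight liquid cultures in LB at 37°C with agitation. Plates were read after 20 h at 37°C. Antibiotics tested were cefoxitin, norfloxacin, chloramphenicol and minocycline.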
As for `CN(C)c1ccc(O)c2c1C[C@H]1C[C@H]3[C@H](N(C)C)C(O)=C(C(N)=O)C(=O)[C@@]3(O)C(O)=C1C2=O` [MINOCYCLINE], the minimal inhibitory concentration (MIC) (commonly the least concentration at which growth counts as inhibited) was found to be 4.9 µg/mL (≈ 10.7 µM).

For another assay, the system named is Escherichia coli. Description: Antibacterial activity against marA-overproducing Escherichia coli CR1000 harboring inactivated ynfE gene assessed as MarA-mediated multidrug resistance level by measuring fold change in MIC relative to MarA-deficient Escherichia coli CR2000. The class given is functional.
Conditions: not given
In a few lines: as §1
With `CN(C)c1ccc(O)c2c1C[C@H]1C[C@H]3[C@H](N(C)C)C(O)=C(C(N)=O)C(=O)[C@@]3(O)C(O)=C1C2=O` [MINOCYCLINE], the Activity was 100%.

In a further assay the test system is Escherichia coli. Nature of the assay: Antibacterial activity against marA-overproducing Escherichia coli CR1000 harboring inactivated metL gene assessed as MarA-mediated multidrug resistance level by measuring fold change in MIC relative to MarA-deficient Escherichia coli CR2000.
Conditions: not given
The class given is functional. In a few lines: as §1
In the case of `CN(C)c1ccc(O)c2c1C[C@H]1C[C@H]3[C@H](N(C)C)C(O)=C(C(N)=O)C(=O)[C@@]3(O)C(O)=C1C2=O` [MINOCYCLINE], the Activity came out at 100%.

For the next assay, the system named is Escherichia coli. Nature of the assay: Antibacterial activity against marA-overproducing Escherichia coli CR1000 harboring inactivated maoC gene assessed as MarA-mediated multidrug resistance level by measuring fold change in MIC relative to MarA-deficient Escherichia coli CR2000.
Conditions: not given
Type of assay: functional. Summed up:
as §1
For the molecule `CN(C)c1ccc(O)c2c1C[C@H]1C[C@H]3[C@H](N(C)C)C(O)=C(C(N)=O)C(=O)[C@@]3(O)C(O)=C1C2=O` [MINOCYCLINE], the Activity amounted to 40%.

The next assay relates to Escherichia coli. Description: Antibacterial activity against marA-overproducing Escherichia coli CR1000 harboring inactivated cspGp gene assessed as MarA-mediated multidrug resistance level by measuring fold change in MIC relative to MarA-deficient Escherichia coli CR2000. Type of assay: functional.
Conditions: not given
Summed up: as §1
Turning to `CN(C)c1ccc(O)c2c1C[C@H]1C[C@H]3[C@H](N(C)C)C(O)=C(C(N)=O)C(=O)[C@@]3(O)C(O)=C1C2=O` [MINOCYCLINE], the Activity is 75%.

A further assay concerns Escherichia coli. Nature of the assay: Antibacterial activity against marA-overproducing Escherichia coli CR1000 harboring inactivated hns gene assessed as MarA-mediated multidrug resistance level by measuring fold decrease in MIC relative to MarA-deficient Escherichia coli CR2000. Type of assay: functional. On the set-up: scale not given: the % may be the effect or the level left.
Conditions: not given
Summed up: as §1
On to `CN(C)c1ccc(O)c2c1C[C@H]1C[C@H]3[C@H](N(C)C)C(O)=C(C(N)=O)C(=O)[C@@]3(O)C(O)=C1C2=O` [MINOCYCLINE], for which the Activity was determined as 35%.

Another assay deals with Escherichia coli. Description: Antibacterial activity against marA-overproducing Escherichia coli CR1000 harboring inactivated ompR gene assessed as MarA-mediated multidrug resistance level by measuring fold change in MIC relative to MarA-deficient Escherichia coli CR2000. Type of assay: functional.
Conditions: not given
Summed up: as §1
As to `CN(C)c1ccc(O)c2c1C[C@H]1C[C@H]3[C@H](N(C)C)C(O)=C(C(N)=O)C(=O)[C@@]3(O)C(O)=C1C2=O` [MINOCYCLINE], the Activity was found to be 100%.

The next assay deals with Escherichia coli. Description: Antibacterial activity against marA-overproducing Escherichia coli CR1000 harboring inactivated yfdG gene assessed as MarA-mediated multidrug resistance level by measuring fold change in MIC relative to MarA-deficient Escherichia coli CR2000. Type of assay: functional.
Conditions: not given
Summed up: as §1
Regarding `CN(C)c1ccc(O)c2c1C[C@H]1C[C@H]3[C@H](N(C)C)C(O)=C(C(N)=O)C(=O)[C@@]3(O)C(O)=C1C2=O` [MINOCYCLINE], the Activity is reported as 65%.

The next assay relates to Escherichia coli. Description: Antibacterial activity against marA-overproducing Escherichia coli CR1000 harboring inactivated acrB gene assessed as MarA-mediated multidrug resistance level by measuring fold decrease in MIC relative to MarA-deficient Escherichia coli CR2000.
Conditions: not given
The class given is functional. On the set-up: scale not given: the % may be the effect or the level left. In a few lines: as §1
For `CN(C)c1ccc(O)c2c1C[C@H]1C[C@H]3[C@H](N(C)C)C(O)=C(C(N)=O)C(=O)[C@@]3(O)C(O)=C1C2=O` [MINOCYCLINE], the Activity turned out to be 40%.

A further assay relates to Escherichia coli. Description: Antibacterial activity against marA-overproducing Escherichia coli CR1000 harboring inactivated cyaA gene assessed as MarA-mediated multidrug resistance level by measuring fold decrease in MIC relative to MarA-deficient Escherichia coli CR2000. The class given is functional. Set-up: scale not given: the % may be the effect or the level left.
Conditions: not given
In a few lines: as §1
Consider `CN(C)c1ccc(O)c2c1C[C@H]1C[C@H]3[C@H](N(C)C)C(O)=C(C(N)=O)C(=O)[C@@]3(O)C(O)=C1C2=O` [MINOCYCLINE], for which the Activity was determined as 32%.

The next assay has as its system Escherichia coli. Nature of the assay: Antibacterial activity against marA-overproducing Escherichia coli CR1000 harboring inactivated recD gene assessed as MarA-mediated multidrug resistance level by measuring fold change in MIC relative to MarA-deficient Escherichia coli CR2000. Type of assay: functional.
Conditions: not given
In a few lines: as §1
As for `CN(C)c1ccc(O)c2c1C[C@H]1C[C@H]3[C@H](N(C)C)C(O)=C(C(N)=O)C(=O)[C@@]3(O)C(O)=C1C2=O` [MINOCYCLINE], the Activity worked out at 65%.

For a further assay, the system named is Escherichia coli. Description: Antibacterial activity against marA-overproducing Escherichia coli CR1000 harboring inactivated alx gene assessed as MarA-mediated multidrug resistance level by measuring fold change in MIC relative to MarA-deficient Escherichia coli CR2000. Type of assay: functional.
Conditions: not given
Summed up: as §1
On to `CN(C)c1ccc(O)c2c1C[C@H]1C[C@H]3[C@H](N(C)C)C(O)=C(C(N)=O)C(=O)[C@@]3(O)C(O)=C1C2=O` [MINOCYCLINE], for which the Activity worked out at 65%.
